# Assay results taken from ChEMBL document CHEMBL1932952, “Synthesis and biochemical analysis of 2,2,3,3,4,4,5,5,6,6,7,7-dodecafluoro-N-hydroxy-octanediamides as inhibitors of human histone deacetylases” (Bioorg Med Chem, 2012).
# pKd: −log10 of the molar value.
# What was measured:
# [1] = target: T1, Histone deacetylase-like amidohydrolase (Alcaligenes sp. (strain DSM 11172) (Bordetella sp. (strain FB188)), UniProt Q70I53); assay: Inhibition of Bordetella FB188 HDAH using Boc-L-Lys(acetyl)-MCA as substrate by fluorogenic enzymatic assay
# T1 sequence (Q70I53 whole entry): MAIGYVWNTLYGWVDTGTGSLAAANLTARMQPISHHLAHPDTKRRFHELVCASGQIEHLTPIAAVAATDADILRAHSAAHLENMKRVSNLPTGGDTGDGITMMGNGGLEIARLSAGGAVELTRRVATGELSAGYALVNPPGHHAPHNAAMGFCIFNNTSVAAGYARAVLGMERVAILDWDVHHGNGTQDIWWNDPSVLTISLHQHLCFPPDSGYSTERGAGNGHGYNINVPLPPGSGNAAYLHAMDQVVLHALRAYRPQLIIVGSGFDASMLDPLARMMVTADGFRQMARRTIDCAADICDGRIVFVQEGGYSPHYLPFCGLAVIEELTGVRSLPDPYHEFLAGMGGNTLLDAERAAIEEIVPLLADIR
# Histone deacetylase 1 = Histone deacetylase 1 (Homo sapiens, UniProt Q13547); assay: Inhibition of recombinant human HDAC1 using Boc-L-Lys(acetyl)-MCA as substrate by fluorogenic enzymatic assay
# Sequence of Histone deacetylase 1 (Q13547 whole entry): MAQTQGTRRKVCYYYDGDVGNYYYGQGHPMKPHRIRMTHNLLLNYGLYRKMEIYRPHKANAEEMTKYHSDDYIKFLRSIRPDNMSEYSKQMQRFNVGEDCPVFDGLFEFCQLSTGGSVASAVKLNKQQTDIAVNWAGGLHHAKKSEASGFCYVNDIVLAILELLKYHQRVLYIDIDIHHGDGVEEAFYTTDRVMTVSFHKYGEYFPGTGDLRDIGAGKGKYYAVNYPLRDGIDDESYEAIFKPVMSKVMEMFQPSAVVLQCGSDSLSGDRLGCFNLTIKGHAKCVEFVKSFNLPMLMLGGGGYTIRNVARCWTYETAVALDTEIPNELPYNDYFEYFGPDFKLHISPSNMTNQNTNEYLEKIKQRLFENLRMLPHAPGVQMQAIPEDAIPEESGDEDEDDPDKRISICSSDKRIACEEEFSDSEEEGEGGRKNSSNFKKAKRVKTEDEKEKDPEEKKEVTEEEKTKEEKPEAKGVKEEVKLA
# [2] = target: T2, Protein deacetylase HDAC6 (Homo sapiens, UniProt Q9UBN7); assay: Inhibition of recombinant human HDAC6 using Boc-L-Lys(acetyl)-MCA as substrate by fluorogenic enzymatic assay
# T2 sequence (Q9UBN7 whole entry): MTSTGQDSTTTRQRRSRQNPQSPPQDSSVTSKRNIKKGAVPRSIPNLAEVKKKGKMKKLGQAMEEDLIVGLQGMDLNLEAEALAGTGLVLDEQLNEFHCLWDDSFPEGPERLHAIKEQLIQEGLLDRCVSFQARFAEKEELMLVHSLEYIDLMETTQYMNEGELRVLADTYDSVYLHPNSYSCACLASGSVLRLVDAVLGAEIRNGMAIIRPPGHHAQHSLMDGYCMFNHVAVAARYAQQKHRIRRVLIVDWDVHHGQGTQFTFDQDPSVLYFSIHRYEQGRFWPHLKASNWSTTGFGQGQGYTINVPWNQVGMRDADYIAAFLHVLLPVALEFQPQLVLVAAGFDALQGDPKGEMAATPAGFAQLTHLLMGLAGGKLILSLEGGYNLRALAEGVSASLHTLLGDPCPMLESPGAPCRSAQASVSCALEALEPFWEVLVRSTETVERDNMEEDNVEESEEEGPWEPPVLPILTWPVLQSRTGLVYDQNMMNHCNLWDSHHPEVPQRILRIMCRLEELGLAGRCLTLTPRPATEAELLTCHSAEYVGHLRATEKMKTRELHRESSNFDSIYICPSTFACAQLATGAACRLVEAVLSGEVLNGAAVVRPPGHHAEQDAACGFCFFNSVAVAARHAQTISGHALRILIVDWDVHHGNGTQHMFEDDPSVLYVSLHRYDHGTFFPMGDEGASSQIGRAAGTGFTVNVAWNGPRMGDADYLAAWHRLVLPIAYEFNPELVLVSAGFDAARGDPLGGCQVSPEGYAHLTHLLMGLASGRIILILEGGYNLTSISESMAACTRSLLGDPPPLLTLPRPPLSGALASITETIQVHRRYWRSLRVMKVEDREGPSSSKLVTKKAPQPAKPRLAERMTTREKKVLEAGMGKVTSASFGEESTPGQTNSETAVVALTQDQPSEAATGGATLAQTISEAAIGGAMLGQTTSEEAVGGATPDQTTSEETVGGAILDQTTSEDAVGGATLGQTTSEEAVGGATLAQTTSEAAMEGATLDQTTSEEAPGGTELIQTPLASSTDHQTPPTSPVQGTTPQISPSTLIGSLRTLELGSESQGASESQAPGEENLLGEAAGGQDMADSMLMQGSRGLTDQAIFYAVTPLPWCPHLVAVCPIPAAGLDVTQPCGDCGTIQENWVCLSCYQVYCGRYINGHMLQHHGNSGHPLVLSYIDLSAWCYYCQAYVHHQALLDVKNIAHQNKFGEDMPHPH
# Histone deacetylase 7 = target: T3, Histone deacetylase 7 (Homo sapiens, UniProt Q8WUI4); assay: Inhibition of recombinant human HDAC7 using Boc-L-Lys(trifluoroacetyl)-MCA as substrate by fluorogenic enzymatic assay
# T3 sequence (Q8WUI4 whole entry): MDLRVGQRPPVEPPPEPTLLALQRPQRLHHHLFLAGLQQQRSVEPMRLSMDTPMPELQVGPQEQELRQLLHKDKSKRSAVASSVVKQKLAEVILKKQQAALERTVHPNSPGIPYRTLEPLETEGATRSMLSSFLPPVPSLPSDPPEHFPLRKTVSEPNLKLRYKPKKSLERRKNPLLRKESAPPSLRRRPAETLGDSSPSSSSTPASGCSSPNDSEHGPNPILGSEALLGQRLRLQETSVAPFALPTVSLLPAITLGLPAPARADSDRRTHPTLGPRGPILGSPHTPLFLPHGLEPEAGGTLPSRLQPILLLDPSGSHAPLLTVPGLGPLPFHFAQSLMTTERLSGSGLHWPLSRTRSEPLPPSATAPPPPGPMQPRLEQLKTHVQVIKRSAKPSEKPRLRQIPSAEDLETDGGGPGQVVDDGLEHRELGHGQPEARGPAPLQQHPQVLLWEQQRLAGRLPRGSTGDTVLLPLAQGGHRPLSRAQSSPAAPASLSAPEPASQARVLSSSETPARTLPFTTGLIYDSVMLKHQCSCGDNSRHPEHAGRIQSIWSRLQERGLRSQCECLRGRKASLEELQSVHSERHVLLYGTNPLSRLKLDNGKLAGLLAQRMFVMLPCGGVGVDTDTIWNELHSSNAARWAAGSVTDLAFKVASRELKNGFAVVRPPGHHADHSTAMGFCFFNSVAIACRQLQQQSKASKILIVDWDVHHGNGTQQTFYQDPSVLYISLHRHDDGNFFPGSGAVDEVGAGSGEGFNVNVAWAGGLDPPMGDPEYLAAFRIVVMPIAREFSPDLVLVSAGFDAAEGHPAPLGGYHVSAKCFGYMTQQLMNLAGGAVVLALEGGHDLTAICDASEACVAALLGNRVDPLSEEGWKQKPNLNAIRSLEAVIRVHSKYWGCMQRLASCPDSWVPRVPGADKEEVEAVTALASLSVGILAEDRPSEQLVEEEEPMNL
# Histone deacetylase 8 = target: T4, Histone deacetylase 8 (Homo sapiens, UniProt Q9BY41); assay: Inhibition of recombinant human HDAC8 using Boc-L-Lys(trifluoroacetyl)-MCA as substrate by fluorogenic enzymatic assay
# T4 sequence (Q9BY41 whole entry): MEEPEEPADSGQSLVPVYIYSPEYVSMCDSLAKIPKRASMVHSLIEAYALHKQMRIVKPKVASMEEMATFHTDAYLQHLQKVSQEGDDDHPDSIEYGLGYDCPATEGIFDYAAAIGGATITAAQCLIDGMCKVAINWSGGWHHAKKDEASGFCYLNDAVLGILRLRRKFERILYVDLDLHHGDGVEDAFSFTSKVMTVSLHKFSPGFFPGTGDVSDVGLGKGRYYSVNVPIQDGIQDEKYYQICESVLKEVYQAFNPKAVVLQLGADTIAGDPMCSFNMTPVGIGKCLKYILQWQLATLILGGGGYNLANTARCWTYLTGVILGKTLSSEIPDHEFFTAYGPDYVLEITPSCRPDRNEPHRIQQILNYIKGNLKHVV
# Histone deacetylase [3] = assay: Inhibition of HDAC in human K562 cells using Boc-L-Lys(acetyl)-MCA as substrate by fluorogenic cellular assay; format: cell-based
# Summary of the method: (§1)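 K562 cells were grown in RPMI with 10% FCS, L-glutamine and gentamycin, then pelleted. Lysis in 50 mM Tris–HCl pH 8.5, 1 M NaCl, 1 mM MgCl₂, Triton X-100 (up to 5× pellet volume), 2 h at 37 °C. The diluted lysate replaces recombinant enzyme in the two-step fluorogenic trypsin-coupled assay with substrate at 20 µM final. Read-out is AMC fluorescence (ex 390, em 460 nm), giving IC50.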
# Histone deacetylase [4] = assay: Inhibition of HDAC in human K562 cells using Boc-L-Lys(trifluoroacetyl)-MCA as substrate by fluorogenic cellular assay; format: cell-based; summary of the method: as §1
Compound,pKd [1],pKd (Histone deacetylase 1),pKd [2],pKd (Histone deacetylase 7),pKd (Histone deacetylase 8),IC50 (Histone deacetylase [3]) [µM],IC50 (Histone deacetylase [4]) [µM]
O=C(NO)C(F)(F)C(F)(F)C(F)(F)C(F)(F)C(F)(F)C(F)(F)C(=O)Nc1cccc2cc3ccccc3cc12,6.13,4.85,5.23,4.89,5.85,> 50,> 50
O=C(NO)C(F)(F)C(F)(F)C(F)(F)C(F)(F)C(F)(F)C(F)(F)C(=O)Nc1ccc(I)cc1,6.41,4.85,5.38,5.39,4.44,> 50,> 50
O=C(NO)C(F)(F)C(F)(F)C(F)(F)C(F)(F)C(F)(F)C(F)(F)C(=O)Nc1ccc2cc3ccccc3cc2c1,5.04,4.19,4.96,4.42,4.22,–,–
O=C(NO)C(F)(F)C(F)(F)C(F)(F)C(F)(F)C(F)(F)C(F)(F)C(=O)Nc1cccc2ccccc12,6.43,4.54,4.49,4.70,4.72,–,–
O=C(NO)C(F)(F)C(F)(F)C(F)(F)C(F)(F)C(F)(F)C(F)(F)C(=O)Nc1ccc(-c2cn(-c3ccccc3)nn2)cc1,5.15,< 4.00,5.09,4.52,< 4.00,–,–
CCc1cccc(NC(=O)C(F)(F)C(F)(F)C(F)(F)C(F)(F)C(F)(F)C(F)(F)C(=O)NO)c1,6.72,4.80,5.89,5.52,4.89,> 50,42
O=C(NO)C(F)(F)C(F)(F)C(F)(F)C(F)(F)C(F)(F)C(F)(F)C(=O)Nc1ccc(-c2cnnn2-c2ccccc2)cc1,5.35,4.18,4.33,4.92,< 4.00,–,–
O=C(NO)C(F)(F)C(F)(F)C(F)(F)C(F)(F)C(F)(F)C(F)(F)C(=O)Nc1cccc(-c2ccccc2)c1,6.35,4.52,4.82,4.85,4.22,–,–
N#Cc1ccc(NC(=O)C(F)(F)C(F)(F)C(F)(F)C(F)(F)C(F)(F)C(F)(F)C(=O)NO)cc1,6.64,4.74,4.15,4.49,4.46,–,–
O=C(NO)C(F)(F)C(F)(F)C(F)(F)C(F)(F)C(F)(F)C(F)(F)C(=O)Nc1ccc(-c2ccccc2)cc1,5.06,4.51,4.31,4.85,4.24,–,–
O=C(NO)C(F)(F)C(F)(F)C(F)(F)C(F)(F)C(F)(F)C(F)(F)C(=O)Nc1ccccc1-c1ccccc1,6.07,4.31,5.04,4.85,5.28,> 50,> 50
O=C(NO)C(F)(F)C(F)(F)C(F)(F)C(F)(F)C(F)(F)C(F)(F)C(=O)Nc1cc2ccccc2c2ccccc12,6.54,4.74,5.00,4.96,5.28,–,–
O=C(NO)C(F)(F)C(F)(F)C(F)(F)C(F)(F)C(F)(F)C(F)(F)C(=O)Nc1ccc(Cl)cc1,6.68,4.92,4.64,4.72,4.46,–,–
CC(=O)Nc1ccc(NC(=O)C(F)(F)C(F)(F)C(F)(F)C(F)(F)C(F)(F)C(F)(F)C(=O)NO)cc1,5.89,4.74,5.04,4.89,4.44,> 50,> 50
O=C(NO)C(F)(F)C(F)(F)C(F)(F)C(F)(F)C(F)(F)C(F)(F)C(=O)Nc1ccc2ccccc2c1,6.80,4.92,5.17,4.96,4.31,> 50,45
O=C(Nc1ccccc1)C(F)(F)C(F)(F)C(F)(F)C(F)(F)C(F)(F)C(F)(F)C(=O)Nc1ccccc1,4.57,< 4.00,< 4.00,< 4.00,< 4.00,–,–
Cc1ccc(NC(=O)C(F)(F)C(F)(F)C(F)(F)C(F)(F)C(F)(F)C(F)(F)C(=O)NO)cc1C,6.59,4.62,4.62,5.48,4.85,> 50,> 50
Cc1ccc(NC(=O)C(F)(F)C(F)(F)C(F)(F)C(F)(F)C(F)(F)C(F)(F)C(=O)NO)cc1,6.57,4.85,< 4.00,4.28,4.47,–,–
O=C(NO)C(F)(F)C(F)(F)C(F)(F)C(F)(F)C(F)(F)C(F)(F)C(=O)Nc1ccc2ccc3cccc4ccc1c2c34,6.22,4.66,4.77,4.12,4.33,–,–
